{
  "source": "ChEMBL document CHEMBL1122510",
  "about": "“Actinidin hydrolysis of substituted-phenyl hippurates: a quantitative structure-activity relationship and graphics comparison with hydrolysis by papain” (J Med Chem, 1984)",
  "data": [
    {"assay": "Michaelis constant for Actinidin-catalyzed hydrolysis", "format": "ADME", "method_in_brief": "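Actinidin purified in-house from kiwi fruit, stored as crystal suspension in 0.1 M sodium phosphate pH 6 with 20% ammonium sulfate; diluted, activated with aqueous DTE (~15 mg/mL), then diluted in 0.1 M sodium phosphate pH 6.0. Substituted-phenyl hippurate added in CH3CN to enzyme-buffer at 25 °C; initial hydrolysis rates read spectrophotometrically at ≥8 substrate concentrations.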", "values": [
      {"smiles": "Cc1cc(C)cc(OC(=O)CNC(=O)c2ccccc2)c1", "Log 1/Km": 3.37},
      {"smiles": "COc1cc(OC)cc(OC(=O)CNC(=O)c2ccccc2)c1", "Log 1/Km": 3.6},
      {"smiles": "O=C(CNC(=O)c1ccccc1)Oc1cc(Cl)c(Cl)c(Cl)c1", "Log 1/Km": 4.01},
      {"smiles": "NS(=O)(=O)c1ccc(OC(=O)CNC(=O)c2ccccc2)cc1", "Log 1/Km": 3.22},
      {"smiles": "CCc1cc(C)cc(OC(=O)CNC(=O)c2ccccc2)c1", "Log 1/Km": 3.52},
      {"smiles": "NS(=O)(=O)c1cccc(OC(=O)CNC(=O)c2ccccc2)c1", "Log 1/Km": 3.42},
      {"smiles": "Cc1cccc(OC(=O)CNC(=O)c2ccccc2)c1", "Log 1/Km": 3.26},
      {"smiles": "NC(=O)c1ccc(OC(=O)CNC(=O)c2ccccc2)cc1", "Log 1/Km": 3.47},
      {"smiles": "O=C(CNC(=O)c1ccccc1)Oc1ccccc1", "Log 1/Km": 2.77},
      {"smiles": "CC(=O)c1ccc(OC(=O)CNC(=O)c2ccccc2)cc1", "Log 1/Km": 3.47},
      {"smiles": "COc1ccc(OC(=O)CNC(=O)c2ccccc2)cc1", "Log 1/Km": 2.87},
      {"smiles": "Nc1ccc(OC(=O)CNC(=O)c2ccccc2)cc1", "Log 1/Km": 2.55},
      {"smiles": "O=C(CNC(=O)c1ccccc1)Oc1cc(Cl)cc(Cl)c1", "Log 1/Km": 3.84},
      {"smiles": "O=C(CNC(=O)c1ccccc1)Oc1cccc(Cl)c1", "Log 1/Km": 3.63},
      {"smiles": "CC(=O)Nc1cccc(OC(=O)CNC(=O)c2ccccc2)c1", "Log 1/Km": 3.18},
      {"smiles": "O=C(CNC(=O)c1ccccc1)Oc1ccc([N+](=O)[O-])cc1", "Log 1/Km": 3.8},
      {"smiles": "O=C(CNC(=O)c1ccccc1)Oc1cc([N+](=O)[O-])cc([N+](=O)[O-])c1", "Log 1/Km": 3.9},
      {"smiles": "NC(=O)c1cccc(OC(=O)CNC(=O)c2ccccc2)c1", "Log 1/Km": 3.15},
      {"smiles": "Cc1ccc(OC(=O)CNC(=O)c2ccccc2)cc1", "Log 1/Km": 2.95},
      {"smiles": "CC(C)(C)c1cccc(OC(=O)CNC(=O)c2ccccc2)c1", "Log 1/Km": 3.66},
      {"smiles": "O=C(CNC(=O)c1ccccc1)Oc1cccc([N+](=O)[O-])c1", "Log 1/Km": 3.53},
      {"smiles": "O=C(CNC(=O)c1ccccc1)Oc1ccc(F)cc1", "Log 1/Km": 2.72},
      {"smiles": "N#Cc1cccc(OC(=O)CNC(=O)c2ccccc2)c1", "Log 1/Km": 3.08},
      {"smiles": "O=C(CNC(=O)c1ccccc1)Oc1cccc(Br)c1", "Log 1/Km": 3.64},
      {"smiles": "O=C(CNC(=O)c1ccccc1)Oc1cccc(I)c1", "Log 1/Km": 3.93},
      {"smiles": "N#Cc1ccc(OC(=O)CNC(=O)c2ccccc2)cc1", "Log 1/Km": 3.62},
      {"smiles": "O=C(CNC(=O)c1ccccc1)Oc1cccc(F)c1", "Log 1/Km": 3.01},
      {"smiles": "O=C(CNC(=O)c1ccccc1)Oc1cccc(C(F)(F)F)c1", "Log 1/Km": 3.47},
      {"smiles": "O=C(CNC(=O)c1ccccc1)Oc1ccc(Cl)cc1", "Log 1/Km": 3.04}
    ]}
  ]
}
